Source: PubChem BioAssay (several laboratories)
ABCB6 inh MLPCN: human ABCB6 transporter inhibition; K562-ABCB6 porphyrin accumulation, flow cytometry, 1 h; hits give low values; fluorescence ratio to DMSO, % at 10 µM; actives 0.19% (n = 360,000); AID 602162;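 active = fluorescence ratio to DMSO below 75%, the collection mean minus 3 SD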;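 also: signal is porphyrin accumulated inside mitochondria; 100% equals median channel fluorescence of DMSO control wells; lower ratio means ABCB6 inhibition with less porphyrin fluorescence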
Target sequence (Q9NP58 whole entry, looked up): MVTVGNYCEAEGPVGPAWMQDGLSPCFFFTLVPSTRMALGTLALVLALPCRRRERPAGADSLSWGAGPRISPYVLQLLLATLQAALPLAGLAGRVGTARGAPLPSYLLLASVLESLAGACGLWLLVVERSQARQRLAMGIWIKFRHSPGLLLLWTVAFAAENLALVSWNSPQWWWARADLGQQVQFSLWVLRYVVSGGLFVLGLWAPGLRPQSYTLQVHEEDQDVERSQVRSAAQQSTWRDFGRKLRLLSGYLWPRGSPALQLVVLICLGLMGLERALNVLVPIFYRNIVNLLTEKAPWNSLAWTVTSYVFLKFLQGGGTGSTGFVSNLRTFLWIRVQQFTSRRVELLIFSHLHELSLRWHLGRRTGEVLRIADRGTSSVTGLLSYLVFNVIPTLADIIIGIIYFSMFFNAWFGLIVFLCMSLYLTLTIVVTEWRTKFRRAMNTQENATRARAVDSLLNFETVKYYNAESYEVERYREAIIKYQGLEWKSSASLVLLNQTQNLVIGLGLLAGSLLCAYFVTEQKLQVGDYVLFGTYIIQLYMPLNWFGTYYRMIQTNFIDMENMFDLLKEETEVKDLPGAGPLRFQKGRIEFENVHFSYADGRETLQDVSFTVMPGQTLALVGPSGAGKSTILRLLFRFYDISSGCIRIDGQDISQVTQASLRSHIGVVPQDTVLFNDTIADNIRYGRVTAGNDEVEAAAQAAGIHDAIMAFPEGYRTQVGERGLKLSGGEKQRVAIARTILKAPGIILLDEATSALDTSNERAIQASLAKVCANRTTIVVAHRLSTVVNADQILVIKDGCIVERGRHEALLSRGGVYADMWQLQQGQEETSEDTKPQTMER
FAS TE block: inhibitors of human fatty acid synthase thioesterase domain; actives 0.67% (n = 360,000); AID 602261; inhibition, % at 15 µM; recombinant FAS-TE, OMFH fluorogenic substrate, fluorescence endpoint; P49327;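 active = compounds whose normalised, plate-corrected inhibition of enzyme fluorescence in the single-dose primary screen is 50% or more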;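 also: 0% = DMSO with enzyme and 100% = substrate without enzyme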
iPSC survival up: increases survival of single human iPS cells; AID 602274; survival enhancement, % at 20 µM; actives 0.044% (n = 360,000); hiPSC single-cell survival, ATPlite luminescence; 100% = ROCK inhibitor wells, 0% = DMSO; in the data active = survival enhancement above about 18%;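 also: cells exposed to compounds for 16 hours before the ATP read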
SENP1 inh: inhibitors of human SENP1 SUMO protease catalytic domain; Q9P0U3; recombinant SENP1 catalytic domain, CyPet-SUMO1-YPet FRET cleavage; inhibition, % at 10 µM; actives 0.21% (n = 360,000); AID 624204;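 active = inhibition at least 30% at 10 µM, raw YFP signal under a set limit, fluorescence ratio 0.5 to 1.5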;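 also: 0% = enzyme with DMSO and 100% = no enzyme wells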
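Material – human SENP1 catalytic domain · Input – SENP1 enzyme, 20 pM final · Compound dosing – single concentration of 10 µM compound, 0.5% DMSO final · Timing – enzyme reaction for 50 min at room temperature, dark · Measured by – FRET fluorescence in CFP and YFP emission channels · Control set – no-enzyme wells low, DMSO-plus-enzyme wells high control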
FAS-TE inh conf: FAS thioesterase (human) inhibition, confirmation. shares compounds with FAS TE block. recombinant FAS-TE, OMFH fluorogenic substrate, fluorescence. inhibition, % at 15 µM. actives 45% (n = 2,300);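 active = compounds inhibiting the enzyme by at least 50% at 15 µM in any one of the replicates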;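 also: 0% = enzyme with DMSO only and 100% = wells lacking enzyme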
Starred values were filed as active, the others as inactive; · = no result shown. Shown are actives, neighbours in structure and some others; about 1.1% of the full set was active somewhere.

SMILES | ABCB6 inh MLPCN | FAS TE block | iPSC survival up | SENP1 inh | FAS-TE inh conf
O=S(=O)(c1ccc(Cl)cc1)N1CCCC(c2nc(-c3ccc(F)cc3)no2)C1 (stereo not drawn) | 97 | 64* | -2 | 0 | 46*
O=S(=O)(c1ccccc1)c1cnc(-c2ccccc2)nc1N1CCCC1 | 98 | 13 | 3 | 1 | ·
Cc1ccc(N(C(=O)c2csnn2)C(C(=O)NC2CCCCC2)c2cccnc2)cc1 (stereo not drawn) | 92 | -2 | 0 | 0 | ·
CCOc1ccc(NS(=O)(=O)c2cc(C(=O)N3CCN(c4ccccc4O)CC3)ccc2Cl)cc1 | 99 | 16 | 0 | 1 | ·
Cc1ccc(S(=O)(=O)Nc2nc(-c3ccccc3)cs2)cc1 | 98 | 2 | 0 | 1 | ·
Cc1nc(N2CCN(S(=O)(=O)c3ccccc3C#N)CC2)c2c(-c3ccccc3)csc2n1 | 95 | 83* | 0 | -2 | 39
O=C(Cn1ncn2c(cc3sccc32)c1=O)NC1CCCC1 | 100 | 2 | 1 | 1 | ·
Cc1ccc(S(=O)(=O)N2CCOCC2)cc1NC(=O)COC(=O)c1ccc(Br)o1 | 102 | -5 | 0 | -1 | ·
CCOC(=O)[C@]12CCCC=C1N(Cc1ccc(Cl)cc1Cl)C(=O)[C@H](CC(=O)NCC13CC4CC(CC(C4)C1)C3)C2 | 97 | 15 | 0 | -2 | ·
COc1ccc([N+](=O)[O-])cc1NC(=O)CC(c1ccccc1)c1ccccc1 | 98 | 62* | 0 | 2 | 54*
COc1cc(OC)c(N(C)S(=O)(=O)c2cccc(C(=O)OCC(=O)N(C)C3CCCCC3)c2)cc1Cl | 92 | 66* | 2 | 2 | 11
COc1ccc([C@@H]2[C@@H]3C(=O)N(C(C)(C)C)C(=O)[C@@H]3[C@]3(CC(C)C)C(=O)N(c4ccc(C(F)(F)F)cc4)C(=O)N23)cc1 | 99 | 67* | -1 | 1 | 37
Cc1ccc(CNC(=O)c2ccc(F)c(S(=O)(=O)N3CCOCC3)c2)cc1 | 99 | 0 | 0 | 0 | ·
CCCCCn1c(=NC(C)=O)c(C#N)cc2c(=O)n3ccccc3nc21 | 115 | 61* | -2 | -27 | 23
Cc1noc(C)c1NC(=O)Nc1cccc2c1O[C@H](CN(C)C(=O)NC1CCCCC1)[C@@H](C)CN([C@H](C)CO)C2=O | 101 | 77* | -1 | 2 | 84*
N#Cc1ccccc1Sc1ccccc1C(=O)Nc1ccc(Br)cc1 | 90 | 51* | -1 | 3 | -7
O=C(CCNC(=O)c1ccc([N+](=O)[O-])cc1)NCCc1ccc(Cl)cc1 | 96 | 62* | 0 | -8 | 70*
COc1ccc([N+](=O)[O-])cc1NC(=O)C(C)OC(=O)CC1CCCC1 (stereo not drawn) | 91 | 79* | 0 | 4 | 61*
COc1cc(C(=O)N/C(=C\c2cn(S(=O)(=O)N(C)C)c3ccccc23)C(=O)NCCCO)cc(OC)c1OC | 96 | -6 | -1 | 1 | ·
Cc1ccc(C(=O)N/C(=C\c2cn(S(=O)(=O)N(C)C)c3ccccc23)C(=O)NCCN2CCOCC2)cc1 | 96 | 60* | 0 | -6 | 67*
O=C(CCN1C(=O)/C(=C/c2ccccc2F)SC1=S)Nc1cccnc1 | 97 | 11 | 0 | 2 | ·
Nc1nc2ccccc2cc1C(=O)NCCCCc1ccccc1 | 87 | 1 | 0 | -19 | ·
O=[N+]([O-])c1ccc(N2CCN(S(=O)(=O)c3ccc4ccccc4c3)CC2)cc1NCC1CCCO1 (stereo not drawn) | 95 | 51* | 1 | 3 | 2
COc1ccc(NC(=O)C(=O)N/N=C/c2cc(C)n(-c3cccc(Cl)c3Cl)c2C)c(OC)c1 | 98 | 63* | 0 | 0 | 5
O=C(CNC(=O)c1ccncc1)N/N=C/c1cc(Br)ccc1O | 102 | -1 | 1 | -11 | ·
SMILES | ABCB6 inh MLPCN | FAS TE block | iPSC survival up | SENP1 inh | FAS-TE inh conf
Cc1ccccc1NC(=O)Cc1nc(COC(=O)CSc2ccc(F)cc2)cs1 | 100 | 3 | 0 | -9 | ·
CCCCn1c(CN2CCN(c3cccc(Cl)c3)CC2)nc2c1c(=O)n(C)c(=O)n2C | 95 | 71* | 0 | 0 | 54*
COc1cccc(NC(C)C(=O)Nc2cc([N+](=O)[O-])ccc2Cl)c1 (stereo not drawn) | 92 | 56* | 0 | 4 | 58*
N#C/C(=C/c1ccccc1)c1nn(CCO)c(N)c1C#N | 105 | -4 | -2 | -24 | ·
NS(=O)(=O)c1cccc(NC(=O)CSc2nnc(NC3CC3)s2)c1 | 98 | -6 | -2 | -1 | ·
CC(C)C[C@@]12C(=O)N(c3cccc(Cl)c3)C(=O)N1[C@H](c1ccc(Br)cc1)[C@@H]1C(=O)N(C(C)(C)C)C(=O)[C@@H]12 | 94 | 50 | 1 | 2 | ·
C[C@H](CO)N1C[C@H](C)[C@@H](CN(C)C(=O)Nc2ccccc2)Oc2c(NC(=O)Nc3ccc4c(c3)OCO4)cccc2C1=O | 99 | 50 | -3 | 1 | ·
COc1ccc(Br)cc1CN(C)C(C)C(=O)Nc1cc([N+](=O)[O-])ccc1OC (stereo not drawn) | 92 | 54* | 0 | 3 | 26
C[C@H](CO)N1C[C@H](C)[C@H](CN(C)C(=O)c2ccccc2F)Oc2ncc(Br)cc2C1=O | 103 | -3 | 0 | -1 | ·
CCN1C(=O)[C@H]2[C@@H](c3ccc(-c4ccc(OC)cc4)c(OC)c3)N[C@@](Cc3ccccc3)(C(=O)OC)[C@H]2C1=O | 100 | 52* | -1 | -2 | 23
N#Cc1ccccc1Sc1ccccc1C(=O)Nc1ccc2ccccc2c1 | 101 | 60* | 2 | 0 | 38
CC(C)OC(=O)CCCN1C(=O)c2ccc(N)cc2C1=O | 99 | -7 | -1 | 10 | ·
COc1ccc(C(C)(C)C)cc1NC(=O)c1cc(S(=O)(=O)N(C)C)ccc1N1CCCC1 | 100 | 68* | 1 | -1 | 24
COC(=O)c1cc([N+](=O)[O-])c(-n2cncn2)c([N+](=O)[O-])c1 | 95 | 57* | 2 | 2 | 29
CC(C)C[C@@]12C(=O)N(c3cccc(Cl)c3)C(=O)N1[C@H](c1ccc(Cl)cc1)[C@@H]1C(=O)N(C3CCCCC3)C(=O)[C@@H]12 | 101 | 90* | 0 | 8 | 28
Cc1cc(C)n2nc(/C(C#N)=C/c3ccccn3)c(C#N)c2n1 | 108 | 1 | 0 | -1 | ·
COc1ccc([N+](=O)[O-])cc1NC(=O)CC1SC(=Nc2cccc(C)c2C)N(/N=C/c2cccc(OC)c2OC)C1=O (stereo not drawn) | 89 | 87* | 6 | 2 | 8
CC(C)C[C@H]1CN([C@@H](Cc2ccccc2)CN2CCC[C@H]2CN2C(=O)C(=O)NC[C@@H]2Cc2ccc(O)cc2)C(=O)C(=O)N1CC1CCCCCC1 | 98 | 14 | 0 | 2 | ·
Cc1cc(C(=O)COC(=O)c2ccc(N)c([N+](=O)[O-])c2)c(C)n1-c1ccc2c(c1)OCO2 | 99 | 63* | -1 | 0 | 6
O=C(O)c1ccccc1Nc1cc(Cl)c2nonc2c1[N+](=O)[O-] | 100 | 29 | 0 | 2 | ·
COc1ccc(S(=O)(=O)Nc2cccc(-c3ccc(N4CCCCCC4)nn3)c2)cc1OC | 100 | 54* | 0 | 1 | 47
Cc1csc(N=Nc2ccc(N(C)C)cc2)[n+]1[O-] | 104 | 8 | -2 | -3 | ·
